Legend:
Mus musculus [1] = assay: Dose normalized AUC (0 to infinity) in wild-type FVB/N mouse at 2 mg/kg, iv by LC-MS/MS analysis; type: ADME, organism-based; design: dose 2 mg/kg, route intravenous; details: in vivo
Mus musculus [2] = assay: Dose normalized AUC (0 to infinity) in wild-type FVB/N mouse at 10 mg/kg, iv by LC-MS/MS analysis; type: ADME, organism-based; design: dose 10 mg/kg, route intravenous; details: in vivo
Mus musculus [3] = assay: Dose normalized AUC (0 to infinity) in wild-type FVB/N mouse at 20 mg/kg, iv by LC-MS/MS analysis; type: ADME, organism-based; design: dose 20 mg/kg, route intravenous; details: in vivo
[4] = Clearance in wild-type FVB/N mouse at 2 mg/kg, iv by LC-MS/MS analysis; type: ADME, organism-based; design: dose 2 mg/kg, route intravenous; details: in vivo
[5] = Clearance in wild-type FVB/N mouse at 10 mg/kg, iv by LC-MS/MS analysis; type: ADME, organism-based; design: dose 10 mg/kg, route intravenous; details: in vivo
[6] = Clearance in wild-type FVB/N mouse at 20 mg/kg, iv by LC-MS/MS analysis; type: ADME, organism-based; design: dose 20 mg/kg, route intravenous; details: in vivo
[7] = Volume of distribution at steady state in wild-type FVB/N mouse at 2 mg/kg, iv by LC-MS/MS analysis; type: ADME, organism-based; design: dose 2 mg/kg, route intravenous; details: in vivo, read-out: Vdss
Summary of the method: (§1)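 Male 8-week FVB/N wild-type or CYP2D6-humanized mice (25-30 g) given 5-MeO-DMT oxalate in saline i.v. at 5 µL/g body weight. Serum collected 0-180 min, N = 3 per time point, proteins precipitated with ice-cold acetonitrile containing internal standard, LC-MS/MS. Noncompartmental analysis of composite mean data; t1/2 = 0.693/terminal slope; Vss = CL×AUMC/AUC, CL = dose/AUC0→∞.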

[8] = Volume of distribution at steady state in wild-type FVB/N mouse at 10 mg/kg, iv by LC-MS/MS analysis; type: ADME, organism-based; design: dose 10 mg/kg, route intravenous; details: in vivo, read-out: Vdss; summary of the method: as §1
[9] = Volume of distribution at steady state in wild-type FVB/N mouse at 20 mg/kg, iv by LC-MS/MS analysis; type: ADME, organism-based; design: dose 20 mg/kg, route intravenous; details: in vivo, read-out: Vdss; summary of the method: as §1
[10] = Half life in wild-type FVB/N mouse at 2 mg/kg, iv by LC-MS/MS analysis; type: ADME, organism-based; design: dose 2 mg/kg, route intravenous; details: in vivo; summary of the method: as §1
[11] = Half life in wild-type FVB/N mouse at 10 mg/kg, iv by LC-MS/MS analysis; type: ADME, organism-based; design: dose 10 mg/kg, route intravenous; details: in vivo
[12] = Half life in wild-type FVB/N mouse at 20 mg/kg, iv by LC-MS/MS analysis; type: ADME, organism-based; design: dose 20 mg/kg, route intravenous; details: in vivo; summary of the method: as §1
Mus musculus [13] = assay: AUC (0 to infinity) in wild-type FVB/N mouse at 2 mg/kg, ip by LC-MS/MS analysis; type: ADME, organism-based, Plasma; design: time infinity, dose 2 mg/kg, route intraperitoneal; details: in vivo
Mus musculus [14] = assay: AUC (0 to infinity) in wild-type FVB/N mouse at 10 mg/kg, ip by LC-MS/MS analysis; type: ADME, organism-based, Plasma; design: time infinity, dose 10 mg/kg, route intraperitoneal; details: in vivo
Mus musculus [15] = assay: AUC (0 to infinity) in wild-type FVB/N mouse at 20 mg/kg, ip by LC-MS/MS analysis; type: ADME, organism-based, Plasma; design: time infinity, dose 20 mg/kg, route intraperitoneal; details: in vivo
Mus musculus [16] = assay: Dose normalized AUC (0 to infinity) in wild-type FVB/N mouse at 2 mg/kg, ip by LC-MS/MS analysis; type: ADME, organism-based; design: dose 2 mg/kg, route intraperitoneal; details: in vivo
[17] = Toxicity in mouse; type: organism-based; details: in vivo
Serum [18] = assay: Drug recovery in wild-type FVB/N mouse serum by LC-MS/MS analysis; type: ADME, cell-free
Serum [19] = assay: Drug recovery in CYP2D6-humanized transgenic FVB/N mouse serum by LC-MS/MS analysis; type: ADME, cell-free
Serum [20] = assay: Drug uptake in wild-type FVB/N mouse serum by LC-MS/MS analysis; type: ADME, cell-free; details: read-out: Drug uptake
Serum [21] = assay: Drug uptake in CYP2D6-humanized transgenic FVB/N mouse serum by LC-MS/MS analysis; type: ADME, cell-free; details: read-out: Drug uptake
Brain [22] = assay: Stability in wild-type FVB/N mouse brain at -80 degC; type: ADME
Summary of the method: (§2)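 Pilot test of 5-MeO-DMT in mouse brain homogenate (ice-cold saline) stored at -80°C over one year, quantified by LC-MS/MS after liquid-liquid extraction.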

Brain [23] = assay: Stability in CYP2D6-humanized transgenic FVB/N mouse brain at -80 degC; type: ADME; summary of the method: as §2
Mus musculus [24] = assay: AUC (0 to infinity) in wild-type FVB/N mouse at 2 mg/kg, iv by LC-MS/MS analysis; type: ADME, organism-based, Plasma; design: time infinity, dose 2 mg/kg, route intravenous; details: in vivo
Mus musculus [25] = assay: AUC (0 to infinity) in wild-type FVB/N mouse at 10 mg/kg, iv by LC-MS/MS analysis; type: ADME, organism-based, Plasma; design: dose 10 mg/kg, route intravenous, time infinity; details: in vivo
Mus musculus [26] = assay: Dose normalized AUC (0 to infinity) in wild-type FVB/N mouse at 10 mg/kg, ip by LC-MS/MS analysis; type: ADME, organism-based; design: dose 10 mg/kg, route intraperitoneal; details: in vivo
Mus musculus [27] = assay: Dose normalized AUC (0 to infinity) in wild-type FVB/N mouse at 20 mg/kg, ip by LC-MS/MS analysis; type: ADME, organism-based; design: dose 20 mg/kg, route intraperitoneal; details: in vivo
[28] = Tmax in wild-type FVB/N mouse at 2 mg/kg, ip by LC-MS/MS analysis; type: ADME, organism-based; design: dose 2 mg/kg, route intraperitoneal; details: in vivo
Summary of the method: (§3)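 Male 8-week FVB/N wild-type or CYP2D6-humanized mice given 5-MeO-DMT oxalate in saline i.p. at 10 µL/g body weight. Serum sampled 0-180 min, N = 4 per time point, processed by acetonitrile protein precipitation with internal standard, quantified by LC-MS/MS. Tmax taken as observed from composite mean serum concentration-time data.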

[29] = Tmax in wild-type FVB/N mouse at 10 mg/kg, ip by LC-MS/MS analysis; type: ADME, organism-based; design: dose 10 mg/kg, route intraperitoneal; details: in vivo; summary of the method: as §3
[30] = Tmax in wild-type FVB/N mouse at 20 mg/kg, ip by LC-MS/MS analysis; type: ADME, organism-based; design: dose 20 mg/kg, route intraperitoneal; details: in vivo; summary of the method: as §3
[31] = Cmax in wild-type FVB/N mouse at 2 mg/kg, ip by LC-MS/MS analysis; type: ADME, organism-based; design: dose 2 mg/kg, route intraperitoneal; details: in vivo
[32] = Cmax in wild-type FVB/N mouse at 10 mg/kg, ip by LC-MS/MS analysis; type: ADME, organism-based; design: dose 10 mg/kg, route intraperitoneal; details: in vivo
[33] = Cmax in wild-type FVB/N mouse at 20 mg/kg, ip by LC-MS/MS analysis; type: ADME, organism-based; design: dose 20 mg/kg, route intraperitoneal; details: in vivo
[34] = Bioavailability in wild-type FVB/N mouse at 2 mg/kg, ip by LC-MS/MS analysis; type: ADME, organism-based; details: in vivo
[35] = Bioavailability in wild-type FVB/N mouse at 10 mg/kg, ip by LC-MS/MS analysis; type: ADME, organism-based; details: in vivo

## COc1ccc2[nH]cc(CCN(C)C)c2c1.O=C(O)C(=O)O
Mus musculus [1]
  AUC/dose: 5.19 kg·min/L
Mus musculus [2]
  AUC/dose: 10.6 kg·min/L
Mus musculus [3]
  AUC/dose: 10 kg·min/L
[4]
  clearance: 190 mL/min/kg
[5]
  clearance: 94 mL/min/kg
[6]
  clearance: 100 mL/min/kg
[7]
  Vd: 2.27 L/kg
[8]
  Vd: 2.08 L/kg
[9]
  Vd: 1.84 L/kg
[10]
  half-life: 9.2 min
[11]
  half-life: 12 min
[12]
  half-life: 15 min
Mus musculus [13]
  AUC: 24.9 µmol·min/L
Mus musculus [14]
  AUC: 231 µmol·min/L
Mus musculus [15]
  AUC: 654 µmol·min/L
Mus musculus [16]
  AUC/dose: 2.71 kg·min/L
[17]
  LD50: 48 mg/kg
Serum [18]
  Drug recovery: 62%
Serum [19]
  Drug recovery: 62%
Serum [20]
  concentration: 4.1 nM
Serum [21]
  concentration: 4.1 nM
Brain [22]
  Stability: > 1 yr
Brain [23]
  Stability: > 1 yr
Mus musculus [24]
  AUC: 47.6 µmol·min/L
Mus musculus [25]
  AUC: 487 µmol·min/L
Mus musculus [26]
  AUC/dose: 5.03 kg·min/L
Mus musculus [27]
  AUC/dose: 7.13 kg·min/L
[28]
  Tmax: 3 min
[29]
  Tmax: 5 min
[30]
  Tmax: 5 min
[31]
  Cmax: 1310 nM
[32]
  Cmax: 7000 nM
[33]
  Cmax: 15800 nM
[34]
  bioavailability: 52.2%
[35]
  bioavailability: 47.3%

Source: ChEMBL document CHEMBL3525944, “Nonlinear pharmacokinetics of 5-methoxy-N,N-dimethyltryptamine in mice” (Drug Metab Dispos, 2011)
